# Assay outcomes deposited in PubChem by several laboratories.
# PTEN del growth – PTEN-deleted cell growth suppression; actives 1.2% (n = 140,000); AID 827; HCT116 PTEN-null viability, CellTiter-Glo, 60 h; active compounds read low; viability, % at 10 µM;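 active means viability at or below a set limit, 4 SD under the median of all tested compounds, cut at about 3.7% in these data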;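 further: PTEN knockout HCT116 line with beta catenin targeted HCT116 as companion control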
# Dynein cargo inh – blocks dynein driven cargo transport along microtubules; 3617.4 mouse cells, GR-EGFP nuclear translocation imaging; test concentration mostly 20 µM; stimulated with dexamethasone, 1 µM; active compounds read low; actives 0.47% (n = 220,000); AID 1381; z-score, hits read low;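 active means plate z-score of nuclear minus cytoplasmic receptor signal below a set negative limit, without overly bright fluorescence or cell loss, cut at about -3.5 in these data, passing the limit was not always enough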;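 further: z-score of nuclear minus cytoplasmic ring GR-EGFP intensity difference per well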
#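 Buffer or medium: tet-free, stripped-serum medium; Also added: dexamethasone, 1.0 µM final; Technique: high-content fluorescence imaging after fixation; Times: 48 h induction, 1 h compound, 30 min dex at 37 °C; Read-out: per-cell GR-EGFP intensity, nucleus versus surrounding cytoplasmic ring, well-averaged.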
# Lmaj promast – Leishmania major promastigote growth inhibition. Leishmania major promastigotes, resazurin fluorescence viability. inhibition, % at 10 µM. actives 9% (n = 200,000); in the data active means inhibition above about 50%;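 further: promastigotes grown with compound for 44 hours at 28 °C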
# bCat KO growth – beta-catenin-lacking colon tumor cell growth suppression. HCT116 beta-catenin knockout viability, CellTiter-Glo, 60 h; active compounds read low. viability, % at 10 µM. actives 1.5% (n = 140,000). AID 818;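 active means viability at or under a set limit, the compound median less 4 SD, cut at about 6% in these data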
# Autophagy HCS – alters autophagy in cells. calls only at 10 µM (by protocol). MEF GFP-LC3 puncta imaging; test concentration mostly 10 µM. AID 463193. actives 0.98% (n = 190,000);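 active means percentage of spot-positive cells more than 3 SD above its plate mean, without a fluorescence outlier flag or 80% toxicity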
# A number is an active result; 0 = inactive; - = no result shown; + = active, no number. Rows were chosen to be rich in hits. Some 9.2% of all compounds tested hit in one or more screens of this group.
SMILES,PTEN del growth,Dynein cargo inh,Lmaj promast,bCat KO growth,Autophagy HCS
CN(C)c1ccc(/C=C2\SC(=O)N(CC(O)Cn3c4ccccc4c4ccccc43)C2=O)cc1 (stereo not given),0,0,0,0,+
CCCCCCCN1C/C=C\C(c2ccc(OC)cc2)N(Cc2ccc(F)cc2)C(=O)[C@H]1Cc1ccccc1 (stereo not given in full),-,0,-,-,-
Cc1c(/C=N/NC(=O)c2ccccc2O)c2ccccn2c1C(=O)c1ccc(F)cc1,0,0,59,0,0
Cc1ccc2nc(Cl)c(/C=N/NC(=O)c3ccccc3O)cc2c1,0,0,0,0,0
COc1ccc(S(=O)(=O)N2CCN(c3ccccc3)CC2)cc1,-,0,0,-,0
CCSc1nnc(NC(=O)C2CCN(S(=O)(=O)c3c(C)c(C)cc(C)c3C)CC2)s1,0,0,0,0,0
COC(=O)Cc1ccc(NC(=S)Nc2ccc(N3CCOCC3)cc2)cc1,-,0,0,-,0
COc1cccc(NC(=S)NN=C2CCC(C(C)(C)C)CC2)c1 (stereo not given),-,0,0,-,0
CC(C)NCCOc1cccc(Br)c1,0,0,0,0,0
COc1cc(/C=C(\C#N)C(N)=O)ccc1OS(=O)(=O)c1ccc(C)cc1,0,0,0,0,0
CN=c1scc(C)n1/N=C/c1ccc(O)cc1,0,0,0,0,0
CCC(CC)N=C1NS(=O)(=O)c2cc([N+](=O)[O-])ccc21,-,0,99,-,0
CN1CCN(c2ccc(Cl)cc2NC(=O)/C=C/c2ccc(F)cc2)CC1,-,0,94,-,0
CC1CCN(CCc2nc3cc(NS(=O)(=O)c4ccc(F)cc4)ccc3n2C)CC1,0,0,99,0,0
CCC(C)C(=O)Nc1nc(C)c(-c2csc(Nc3cc(Cl)ccc3OC)n2)s1 (stereo not given),0,0,0,0,0
COc1cc2[nH]c(=O)c(C(=O)NCCCN3CCOCC3)c(O)c2cc1OC,-,0,0,-,0
O=C(Nc1nnc(-c2cccs2)o1)c1cccc(Oc2ccccc2)c1,0,0,52.0,0,0
COc1ccc(-c2nn(-c3ccccc3)cc2/C=C/C(=O)N2CCN(c3ccccn3)CC2)cc1,-,0,0,-,0
O=C(CNS(=O)(=O)c1ccc(F)cc1)N1CCCCCC1,-,0,0,-,0
Cn1c(CSCc2ccccc2)nnc1SCC(=O)Nc1nccs1,0,0,0,0,0
CC(CCc1ccccc1)NC(=O)CNC(=S)N(Cc1cccs1)C1CCCC1 (stereo not given),-,0,50.8,-,0
COCCN1C(=O)/C(=C/c2ccc(N3CCCC3)cc2C)SC1=S,-,0,0,-,+
CCC(CC)C(=O)Nc1cc(Cl)ccc1C,-,0,0,-,0
CS/C(=C(/C#N)S(=O)(=O)c1ccc(Cl)cc1)N1CCOCC1,-,0,-,-,-
CC(C)(C)OC(=O)N[C@@H](Cc1ccccc1)c1nnc(S(=O)(=O)Cc2ccccc2)o1,0,-4.31,0,0,0
SMILES,PTEN del growth,Dynein cargo inh,Lmaj promast,bCat KO growth,Autophagy HCS
COc1cccc(C2CC(C(F)(F)F)n3nc(C(=O)Nc4c(C)n(C)n(-c5ccccc5)c4=O)cc3N2)c1 (stereo not given),-,0,0,-,0
CCCN(CCC)S(=O)(=O)c1ccc2c(c1)CCCN2C(C)=O,0,0,0,0,0
CCOC(=O)c1c(Cl)c(C)nn1-c1nc(OC)cc(OC)n1,0,0,0,0,0
O=C(Nc1cccnc1)c1cccc(F)c1,0,0,0,0,0
O=C(NCCSCc1ccc(Cl)cc1Cl)c1ccc(CN2CCOCC2)cc1,0,0,89,0,0
C1CCCC(NC2=NCCO2)CCC1,-,0,-,-,-
Cc1ccc(C(c2nnnn2CS(=O)(=O)c2ccc(C)cc2)N2CCN(c3ncccn3)CC2)cc1 (stereo not given),0,0,0,0,0
COc1ccc(Cn2nnnc2C(c2ccc(F)cc2)N2CCN(C3CCCC3)CC2)cc1 (stereo not given),0,0,0,0,0
O=C(Cc1cccs1)NCCN1CCOCC1,0,0,50.5,0,0
Cc1cc(C(=O)N=Nc2c(O)n(C(C)C)c3ccccc23)n[nH]1,0,0,0,0,0
Cc1ccc(Cl)cc1NC(=O)c1ccccc1OCC(=O)Nc1ccc(Cl)cc1,2.9,0,0,0,0
CC(C)(CO)N=C1NS(=O)(=O)c2cc([N+](=O)[O-])ccc21,0,0,0,0,0
CCCCCC(=O)Nc1nc(C)c(-c2csc(Nc3ccccc3OCC)n2)s1,0,0,52,0,0
Clc1ccc(CSC2=NCCCN2)cc1Cl,0,0,91,0,0
O=S(=O)(Cc1ccccc1)NCC1CCCN(Cc2ccc3nonc3c2)C1 (stereo not given),-,0,92.5,-,0
CN(C)S(=O)(=O)c1cccc(NC(=O)c2cncc(Br)c2)c1,0,0,88,0,0
CC(C)C(=O)Nc1cccc(NC(=S)NC(=O)c2ccc([N+](=O)[O-])cc2)c1,0,0,0,0,0
N#CC1(c2ccccc2)CCC(=O)N1c1ccccc1 (stereo not given),-,0,-,-,-
CC(C)n1c(/C=C/c2ccccc2)nc2ccccc21,0,0,50.4,0,0
Cc1ccc(C)c(N=Nc2ccc(O)c3ncccc23)c1,-,0,100.2,-,0
CCCCc1cc(=O)oc2cc(C)cc(O)c12,0,0,81.6,5.1,0
CCn1c(=O)c2c(nc3n2CCCN3c2cccc(C)c2)n(C)c1=O,-,0,-,-,-
C=CCc1c(O)c(CC)cc2c(C)cc(=O)oc12,-,0,-,-,-
O=C(Nc1cccc(C(F)(F)F)c1)C12CC3CC(CC(C3)C1)C2,1.0,0,0,0.9,0
Nc1nc(N)c(N=Nc2ccc(Cl)cc2)c(=O)[nH]1,-,0,0,-,0
SMILES,PTEN del growth,Dynein cargo inh,Lmaj promast,bCat KO growth,Autophagy HCS
CCOc1ccc(OCC)c(S(=O)(=O)NCCCN2CCOCC2)c1,0,0,0,0,0
CC(=O)N1CCc2c(sc(NC(=O)C3CC3)c2-c2nc3ccccc3s2)C1,0,0,0,6.0,0
Cc1ncoc1C(=O)N1CCCC(C(=O)c2ccc(C(F)(F)F)cc2)C1 (stereo not given),-,0,0,-,0
CC1(C)CC(=O)c2sc(NS(=O)(=O)c3ccc(F)cc3)nc2C1,-,0,0,-,0
COc1ccccc1NC(=O)Nc1ccncc1,-,0,97,-,0
CC(c1ccco1)N(C(=O)c1ccccc1NS(=O)(=O)c1cc([N+](=O)[O-])ccc1Cl)c1ccccn1 (stereo not given),0,0,51,0,0
CCN(CC)S(=O)(=O)c1cccc(NC(=O)C(=O)c2c(-c3ccccc3)cc3ccccn23)c1,0,0,98.3,0,0
Cc1cccn2c(=O)c(C=NCc3ccco3)c(Nc3ccc(SC(F)F)cc3)nc12,0,0,91.1,0,0
Cc1ccccc1S(=O)(=O)c1c(C)cc(C)n(C(C)C)c1=O,0,0,89,0,0
CC1=C(C(=O)OCC(C)C)[C@]23C(=O)c4ccccc4[C@@]2(O1)OC(N)=C3C#N,0,0,0,0,0
CN1CCN(c2ncnc3c2cnn3-c2ccc(Cl)cc2)CC1,0,0,88.2,0,-
COC(=O)c1ccc(NC(=O)Nc2cccc(F)c2)cc1,-,0,0,-,0
Cc1cc(C(=O)COC(=O)c2ccc(N)c([N+](=O)[O-])c2)c(C)n1-c1ccc2c(c1)OCO2,0,0,71.2,0,0
CN1C(=O)/C(=C/c2cccc(Cl)c2)Sc2ccc(C(=O)NCc3cccnc3)cc21,-,0,0,-,0
